Test [1] deals with Sulfonylurea receptor 1, Kir6.2 (Homo sapiens, UniProt Q09428+Q14654). The test can be described thus: […] of human KATP (SUR1/Kir6.2) channel expressed in Xenopus oocytes. The format is functional, cell-based, Oocyte. A digest of the protocol: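 ATP-sensitive K+ currents were recorded by excised-patch clamp from inside-out macropatches pulled from Xenopus oocytes expressing human SUR1/Kir6.2. Values are means of 3-6 experiments.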

Test [2] deals with T1, Sulfonylurea receptor 1, Kir6.2 (Homo sapiens) (UniProt Q14654+Q09428). The test can be described thus: Percent maximal agonist response of human KATP (SUR1/Kir6.2) channel expressed in Xenopus oocytes at 30 uM. The test is classed as functional, cell-based. To be noted: Oocyte. The essentials:
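Inside-out macropatches were excised from Xenopus oocytes expressing human SUR1/Kir6.2, and ATP-sensitive K+ currents were recorded. […] Means of 3-6 experiments.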

Test [3] concerns the target T1, Sulfonylurea receptor 1, Kir6.2 (Homo sapiens). Briefly: Percent maximal agonist response of human KATP (SUR1/Kir6.2) channel expressed in Xenopus oocytes. The format is functional, cell-based. To be noted: Oocyte. The essentials: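 ATP-sensitive K+ currents were recorded by excised-patch clamp from inside-out macropatches pulled from Xenopus oocytes expressing human SUR1/Kir6.2. Compounds were tested across a dose range to give dose–response curves. […] Values are means of 3-6 experiments.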

Chain of Sulfonylurea receptor 1, Kir6.2 (Q14654 whole entry): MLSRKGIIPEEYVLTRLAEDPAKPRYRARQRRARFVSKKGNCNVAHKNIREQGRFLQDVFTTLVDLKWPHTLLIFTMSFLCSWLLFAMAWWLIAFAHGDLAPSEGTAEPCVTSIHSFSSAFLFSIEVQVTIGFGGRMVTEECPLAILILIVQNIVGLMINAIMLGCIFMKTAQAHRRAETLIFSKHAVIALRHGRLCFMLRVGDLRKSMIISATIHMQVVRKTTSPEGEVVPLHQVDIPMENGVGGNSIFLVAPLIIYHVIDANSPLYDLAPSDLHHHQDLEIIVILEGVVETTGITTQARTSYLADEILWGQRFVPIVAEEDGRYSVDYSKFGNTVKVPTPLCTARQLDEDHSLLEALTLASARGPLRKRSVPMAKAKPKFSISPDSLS
Chain of Sulfonylurea receptor 1, Kir6.2 (Q09428 whole entry): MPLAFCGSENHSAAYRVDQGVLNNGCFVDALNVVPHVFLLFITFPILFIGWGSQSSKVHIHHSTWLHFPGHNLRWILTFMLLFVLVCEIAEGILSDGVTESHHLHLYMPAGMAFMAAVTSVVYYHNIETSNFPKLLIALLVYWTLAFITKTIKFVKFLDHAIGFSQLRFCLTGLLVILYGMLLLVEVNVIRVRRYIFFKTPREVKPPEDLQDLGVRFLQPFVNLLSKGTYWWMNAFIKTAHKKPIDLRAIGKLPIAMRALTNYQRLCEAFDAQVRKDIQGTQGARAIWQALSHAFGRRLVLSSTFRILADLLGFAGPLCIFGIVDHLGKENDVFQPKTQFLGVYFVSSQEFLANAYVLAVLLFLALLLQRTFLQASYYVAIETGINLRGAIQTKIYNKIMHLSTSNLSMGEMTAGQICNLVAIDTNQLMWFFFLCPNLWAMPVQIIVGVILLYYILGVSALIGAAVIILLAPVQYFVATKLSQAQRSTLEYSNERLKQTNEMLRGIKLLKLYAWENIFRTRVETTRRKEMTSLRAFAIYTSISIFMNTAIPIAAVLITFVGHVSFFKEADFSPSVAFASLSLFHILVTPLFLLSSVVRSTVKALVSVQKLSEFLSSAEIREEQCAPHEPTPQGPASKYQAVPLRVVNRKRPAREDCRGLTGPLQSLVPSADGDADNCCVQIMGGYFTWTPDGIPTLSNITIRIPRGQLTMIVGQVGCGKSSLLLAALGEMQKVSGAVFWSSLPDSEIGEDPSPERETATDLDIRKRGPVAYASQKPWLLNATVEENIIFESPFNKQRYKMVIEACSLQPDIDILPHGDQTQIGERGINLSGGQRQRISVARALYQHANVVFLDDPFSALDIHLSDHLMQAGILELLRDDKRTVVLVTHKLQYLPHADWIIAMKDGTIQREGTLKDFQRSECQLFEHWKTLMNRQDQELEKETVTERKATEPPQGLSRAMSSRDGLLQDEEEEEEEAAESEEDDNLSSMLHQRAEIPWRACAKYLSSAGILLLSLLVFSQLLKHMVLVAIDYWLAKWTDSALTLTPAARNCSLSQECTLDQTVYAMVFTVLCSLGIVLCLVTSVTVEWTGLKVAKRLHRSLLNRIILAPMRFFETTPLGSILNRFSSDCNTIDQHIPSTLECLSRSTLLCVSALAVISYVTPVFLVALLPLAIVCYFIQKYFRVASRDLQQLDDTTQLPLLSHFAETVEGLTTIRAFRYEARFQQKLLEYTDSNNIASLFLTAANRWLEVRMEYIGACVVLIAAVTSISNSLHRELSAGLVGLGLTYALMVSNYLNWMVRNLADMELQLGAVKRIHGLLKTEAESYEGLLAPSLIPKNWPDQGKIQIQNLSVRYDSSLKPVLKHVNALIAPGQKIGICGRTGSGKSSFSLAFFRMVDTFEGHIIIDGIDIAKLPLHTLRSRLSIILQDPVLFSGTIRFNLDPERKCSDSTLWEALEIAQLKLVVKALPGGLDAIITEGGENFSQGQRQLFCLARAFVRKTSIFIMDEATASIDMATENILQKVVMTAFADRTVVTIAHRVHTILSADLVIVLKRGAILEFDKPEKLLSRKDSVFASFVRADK

Molecule `O=[N+]([O-])c1ccc(-c2cc(C(F)(F)F)[nH]n2)cc1` showed an EC50 in test [1] above 30000 nM. The molecule also gave a Max response in test [2] of 8%. `CC1=Nc2ccc(Cl)cc2S(=O)(=O)N1` displayed a Max response in test [3] of 100%. `O=[N+]([O-])c1c(-c2ccc(F)cc2F)n[nH]c1C(F)(F)F` had an EC50 in test [1] of 1150 nM. With `O=[N+]([O-])c1ccc(-c2[nH]nc(C(F)(F)F)c2[N+](=O)[O-])cc1`, the 50% effective concentration (EC50) in test [1] worked out at 700 nM. In test [3], this molecule gave a Max response of 94%. Regarding `O=[N+]([O-])c1ccc(-c2noc(C(F)(F)F)c2[N+](=O)[O-])cc1`, the EC50 in test [1] was above 30000 nM. In test [1], `O=[N+]([O-])c1c(C(F)(F)F)n[nH]c1-c1ccccc1` had a 50% effective concentration (EC50) of 30000 nM. Besides, the Max response in test [2] was 38%. `O=[N+]([O-])c1c(C(F)(F)F)n[nH]c1-c1ccc(F)cc1F`: in test [3], the Max response stood at 113%.

`O=[N+]([O-])c1c(C(F)(F)F)n[nH]c1-c1ccc(C(F)(F)F)cc1C(F)(F)F` showed a 50% effective concentration (EC50) in test [1] of 540 nM. Further, the Max response in test [3] worked out at 197%.

A word on the EC50: it is the concentration needed to bring the measured effect to its halfway point. A lower EC50 goes with greater potency.
